Assay results as given in ChEMBL document CHEMBL1158809, “Pseudotrienic acids A and B, two bioactive metabolites from Pseudomonas sp. MF381-IODS” (2005).
Activity calls are given as the source filed them. The rule behind the calls is not given here.

Experiments:
Pseudomonas savastanoi = experiment: Antimicrobial activity against Pseudomonas savastanoi up to 100 ug/mL; assay type: functional, organism-based
How it was run: (§1)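 Minimum inhibitory concentration was measured in a microtiter plate growth bioassay against a panel of human and agricultural fungal pathogens and Gram-positive and Gram-negative bacteria.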

Microsporum canis = experiment: Antimicrobial activity against Microsporum canis up to 100 ug/mL; assay type: functional, organism-based; how it was run: as §1
Fusarium culmorum = experiment: Antimicrobial activity against Fusarium culmorum up to 100 ug/mL; assay type: functional, organism-based; how it was run: as §1
Candida albicans = experiment: Antimicrobial activity against Candida albicans up to 100 ug/mL; assay type: functional, organism-based; how it was run: as §1
Staphylococcus aureus = experiment: Antimicrobial activity against Staphylococcus aureus; assay type: functional
Aspergillus fumigatus = experiment: Antimicrobial activity against Aspergillus fumigatus up to 100 ug/mL; assay type: functional, organism-based; how it was run: as §1
Pseudomonas syringae = experiment: Antimicrobial activity against Pseudomonas syringae pv. syringae; assay type: functional
Drechslera = experiment: Antimicrobial activity against Drechslera sorokiniana up to 100 ug/mL; assay type: functional, organism-based; how it was run: as §1
Fusarium oxysporum = experiment: Antimicrobial activity against Fusarium oxysporum up to 100 ug/mL; assay type: functional, organism-based; how it was run: as §1
Heterobasidion annosum = experiment: Antimicrobial activity against Heterobasidion annosum up to 100 ug/mL; assay type: functional, organism-based; how it was run: as §1

| MIC (Staphylococcus aureus) [µg/mL] | MIC (Pseudomonas syringae) [µg/mL] | Structure (SMILES) | Activity (Pseudomonas savastanoi) | Activity (Microsporum canis) | Activity (Fusarium culmorum) | Activity (Candida albicans) | Activity (Aspergillus fumigatus) | Activity (Drechslera) | Activity (Fusarium oxysporum) | Activity (Heterobasidion annosum) |
| --- | --- | --- | --- | --- | --- | --- | --- | --- | --- | --- |
| 70 | 70 | CCCCCCCCCC(O)/C=C/C(C)=C/CC(=O)NC[C@H](O)[C@H](C)C(=O)NCC/C=C/C=C/C=C/C(=O)O (mixture of isomers) [PSEUDOTRIENIC ACID A] | inactive | inactive | inactive | inactive | inactive | inactive | inactive | inactive |
| 70 | 70 | CCCCCCCC(O)/C=C/C(C)=C/CC(=O)NC[C@H](O)[C@H](C)C(=O)NCC/C=C/C=C/C=C/C(=O)O (mixture of isomers) [PSEUDOTRIENIC ACID B] | inactive | inactive | inactive | inactive | inactive | inactive | inactive | inactive |
